# In ChEMBL document CHEMBL5331127, “Discovery of ARD-2051 as a Potent and Orally Efficacious Proteolysis Targeting Chimera (PROTAC) Degrader of Androgen Receptor for the Treatment of Advanced Prostate Cancer” (J Med Chem, 2023):
# pIC50: −log10 of the molar value. The source made the active and inactive calls. The calls are words filed in the database; no cut-off is given here.
# How the values were obtained:
# [1] = biological target: T1, Androgen receptor (Homo sapiens) (UniProt P10275); test: Induction of androgen receptor degradation in human VCaP cells at 0.1 uM after 24 hrs by Western blotting analysis relative to control; type: cell-based
# T1 sequence (whole entry): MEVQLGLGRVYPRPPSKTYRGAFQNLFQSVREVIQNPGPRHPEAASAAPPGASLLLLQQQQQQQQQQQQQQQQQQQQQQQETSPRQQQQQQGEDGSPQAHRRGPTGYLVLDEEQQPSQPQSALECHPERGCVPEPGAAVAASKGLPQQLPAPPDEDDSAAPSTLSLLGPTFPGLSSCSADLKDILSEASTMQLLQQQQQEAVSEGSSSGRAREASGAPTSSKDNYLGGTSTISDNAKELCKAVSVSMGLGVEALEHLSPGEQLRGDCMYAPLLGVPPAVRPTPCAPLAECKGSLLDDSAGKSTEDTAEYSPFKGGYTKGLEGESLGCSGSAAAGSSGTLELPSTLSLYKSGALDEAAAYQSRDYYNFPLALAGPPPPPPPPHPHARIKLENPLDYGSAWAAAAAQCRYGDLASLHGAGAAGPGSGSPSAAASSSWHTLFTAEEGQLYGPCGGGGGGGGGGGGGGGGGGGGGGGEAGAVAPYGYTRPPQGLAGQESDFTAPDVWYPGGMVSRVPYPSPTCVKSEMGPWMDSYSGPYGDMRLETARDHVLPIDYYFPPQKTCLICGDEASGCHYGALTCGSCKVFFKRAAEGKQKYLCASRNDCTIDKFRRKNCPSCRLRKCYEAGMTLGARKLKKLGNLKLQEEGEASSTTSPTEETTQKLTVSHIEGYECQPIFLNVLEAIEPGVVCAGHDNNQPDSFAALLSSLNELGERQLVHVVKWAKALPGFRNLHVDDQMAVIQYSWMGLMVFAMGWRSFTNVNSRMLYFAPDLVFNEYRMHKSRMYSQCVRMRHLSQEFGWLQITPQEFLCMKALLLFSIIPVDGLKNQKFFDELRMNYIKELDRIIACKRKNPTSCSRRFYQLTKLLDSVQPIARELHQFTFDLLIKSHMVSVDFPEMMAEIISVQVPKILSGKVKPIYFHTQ
# Outline: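 VCaP cells treated for 24 h at 10, 100 or 1000 nM. AR protein measured by Western blotting.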
# LNCaP = test: Induction of androgen receptor degradation in human LNCaP cells at 100 nM pretreated with thalidomide for 2 hrs followed by compound addition and 3 hrs by Western blot analysis; type: functional, cell-based; conditions: time 5.0 hrs
# Outline: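 LNCaP or VCaP cells pretreated 2 h with DMSO, ARi-12 (10 μM), thalidomide (10 μM), MG-132 (3 μM) or MLN4924 (0.5 μM), then given degrader at 100 nM for 3 h. AR measured by Western blot with GAPDH as loading control.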
# [2] = Downregulation of KLK3 gene expression in human VCaP cells at 30 nM incubated for 24 hrs by qRT-PCR analysis; type: functional
# Outline: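 LNCaP cells (RPMI 1640) or VCaP cells (DMEM Glutamax), both with 10% FBS, treated for 24 h. KLK3 mRNA measured by qRT-PCR and calculated by the comparative CT method against GAPDH and vehicle.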
# [3] = Metabolic stability in rat liver microsomes assessed as half life at 1 uM measured upto 45 mins in presence of NADPH by LC-MS/MS analysis; type: ADME, Microsome; conditions: 0.75 h
# Outline: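 Pooled liver microsomes from each species: 1 μM compound with 0.5 mg/mL microsomes and 1.7 mM NADPH in 0.1 M K-phosphate, pH 7.4, 5 mM MgCl2, 37 °C. Sampled at 0, 5, 10, 15, 30 and 45 min with cold ACN quench. No-NADPH incubation as negative control; ketanserin as positive control. LC-MS/MS; half-life from ln(remaining) versus time.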
# Cytochrome P450 2B6 = biological target: T2, Cytochrome P450 2B6 (Homo sapiens, UniProt P20813); test: Inhibition of CYP2B6 in human liver microsomes preincubated for 5 mins followed by NADPH addition and measured after 10 mins by LC/MS analysis; type: ADME, Microsome
# T2 sequence (P20813 whole entry): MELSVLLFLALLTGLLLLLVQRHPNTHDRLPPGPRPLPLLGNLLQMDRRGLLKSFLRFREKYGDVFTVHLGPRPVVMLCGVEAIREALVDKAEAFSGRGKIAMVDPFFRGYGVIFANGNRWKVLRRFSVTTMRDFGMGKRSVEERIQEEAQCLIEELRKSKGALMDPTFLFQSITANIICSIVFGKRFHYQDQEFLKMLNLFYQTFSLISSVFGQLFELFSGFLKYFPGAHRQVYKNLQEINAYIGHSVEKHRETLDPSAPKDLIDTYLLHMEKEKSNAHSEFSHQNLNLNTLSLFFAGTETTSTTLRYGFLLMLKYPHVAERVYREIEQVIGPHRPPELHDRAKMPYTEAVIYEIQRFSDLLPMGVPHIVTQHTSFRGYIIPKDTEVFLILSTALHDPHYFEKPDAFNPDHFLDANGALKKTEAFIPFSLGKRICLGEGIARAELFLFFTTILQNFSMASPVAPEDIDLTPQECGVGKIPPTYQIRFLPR
# [4] = biological target: Voltage-gated inwardly rectifying potassium channel KCNH2 (Homo sapiens, UniProt Q12809); test: Inhibition of human ERG expressed in HEK293 cells by whole cell patch clamp assay; type: toxicity, cell-based
# Outline: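 Manual whole-cell patch clamp at room temperature on HEK293 cells stably expressing hERG. Compound tested at 3 and 30 μM in duplicate; terfenadine as positive control.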
# [5] = Drug concentration in CB17 SCID mouse plasma xenografted with human VCaP cells at 12.5 mg/kg, po measured after 24 hrs by LC-MS/MS analysis; type: ADME, organism-based
# Outline: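 SCID mice bearing one VCaP tumour each given a single oral 12.5 mg/kg dose in 100% PEG200. Plasma and tumour tissue collected at 6 and 24 h, 3 mice per time point. Values are mean ± SD.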
# [6] = Toxicity in CB17 SCID mouse assessed as weight loss at 3.75 to 30 mg/kg, po; type: organism-based; conditions: in vivo, dose 3.75-30 mg/kg
# Outline: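 SCID mice bearing VCaP xenografts dosed by oral gavage once daily for 21 days. Body weight and signs of toxicity monitored throughout.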
# Voltage-gated inwardly rectifying potassium channel KCNH2, sequence (Q12809 whole entry): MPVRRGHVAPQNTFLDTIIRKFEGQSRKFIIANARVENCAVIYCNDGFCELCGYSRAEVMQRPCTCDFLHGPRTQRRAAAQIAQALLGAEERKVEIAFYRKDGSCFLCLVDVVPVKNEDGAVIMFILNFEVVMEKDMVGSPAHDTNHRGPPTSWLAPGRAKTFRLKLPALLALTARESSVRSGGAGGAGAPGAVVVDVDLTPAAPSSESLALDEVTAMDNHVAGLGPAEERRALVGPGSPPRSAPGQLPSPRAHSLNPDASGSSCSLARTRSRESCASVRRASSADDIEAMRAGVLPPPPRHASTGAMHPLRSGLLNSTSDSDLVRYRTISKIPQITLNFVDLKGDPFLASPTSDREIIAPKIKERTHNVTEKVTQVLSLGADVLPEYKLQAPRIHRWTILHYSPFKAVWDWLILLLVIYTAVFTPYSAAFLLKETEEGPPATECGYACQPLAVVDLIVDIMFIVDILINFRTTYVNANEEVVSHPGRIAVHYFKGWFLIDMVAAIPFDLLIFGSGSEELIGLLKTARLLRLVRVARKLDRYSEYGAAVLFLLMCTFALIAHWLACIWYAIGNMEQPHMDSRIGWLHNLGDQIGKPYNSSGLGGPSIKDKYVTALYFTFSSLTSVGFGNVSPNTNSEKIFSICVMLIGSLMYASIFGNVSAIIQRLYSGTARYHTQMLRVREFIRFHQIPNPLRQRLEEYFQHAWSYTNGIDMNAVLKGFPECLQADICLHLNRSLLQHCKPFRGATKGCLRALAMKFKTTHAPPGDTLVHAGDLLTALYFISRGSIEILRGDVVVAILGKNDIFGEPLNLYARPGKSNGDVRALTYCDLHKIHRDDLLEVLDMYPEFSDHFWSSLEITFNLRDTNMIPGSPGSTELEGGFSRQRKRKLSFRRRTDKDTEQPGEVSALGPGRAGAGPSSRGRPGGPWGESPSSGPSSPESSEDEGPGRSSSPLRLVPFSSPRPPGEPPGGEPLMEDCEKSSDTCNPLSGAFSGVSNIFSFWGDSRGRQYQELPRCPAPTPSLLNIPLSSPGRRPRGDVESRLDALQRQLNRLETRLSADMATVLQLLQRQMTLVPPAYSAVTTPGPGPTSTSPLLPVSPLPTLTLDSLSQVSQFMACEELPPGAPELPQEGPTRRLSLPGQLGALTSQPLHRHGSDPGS
compound,measurement,setting,value
C[C@H]1CC2(CCN(c3ccc(C(=O)N4CCN(C5CN(c6ccc7c(c6)C(=O)N(C6CCC(=O)NC6=O)C7=O)C5)CC4)cc3)CC2)CN1c1ccc(C#N)c(Cl)c1 (stereo partly drawn),Activity,[1],> 95%
same,Activity,LNCaP,inactive
same,Activity,[2],87%
same,t1/2,[3],> 1 h
same,pIC50,Cytochrome P450 2B6,< 5.00
same,pIC50,[4],< 4.52
same,concentration at 24 h,[5],742 ng/mL
same,Activity,[6],< 5%
